Measured values published in paper PMC11522000 (Nature Microbiology, 2024).

Key:
[1] = test system: MDR-transfected MDCK cells; assay: MDCK MDR1 permeability and efflux; format: in vitro ADME; settings: MDCK MDR1, basolateral to apical
[2] = 2 weeks GLP rat toxicology study with toxicokinetics; format: in vivo; settings: both, Wistar; for AUC(0-t): AUC0-8, rat
Procedure, shortened: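 Male and female Wistar rats were about 7–8 weeks old at receipt and 9–10 weeks old at the start of dosing. They were dosed for 2 weeks at 50, 250 and 1000 mg/kg/day, with toxicokinetic plasma sampling.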

[3] = Stability in intestinal S9 fraction; format: in vitro ADME; settings: human
Procedure, shortened: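 Test compound added to intestinal S9 fraction of each species to start the reaction. Incubated in a shaking water bath at 37 °C, with samples taken at sequential timepoints. Samples quenched with ice-cold acetonitrile and analysed by LC-MS/MS. Half-life calculated from the rate of parent compound depletion.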

C. parvum = assay: Washout assay, nanoluciferase-expressing C. parvum; format: cell-based, Cryptosporidium parvum; settings: exposure 2–6 h post infection
Procedure, shortened: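 HCT-8 cells were grown to ~90% confluence, then infected with 400 nanoluciferase-expressing oocysts per well. Before infection, oocysts were primed for excystation with 10 mM HCl in water (10 min, 37 °C), then 2 mM sodium taurocholate in DPBS with Ca/Mg (10 min, 16 °C). Luminescence was read over time. RLU taken soon after infection served as day 0 and was used to normalize each timepoint.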

TK6 cells = assay: In vitro micronucleus test in TK6 cells; format: cell-based
[4] = plasma, po, 1000 mg/kg/day, EDI048 1000 mg/kg/day, day 1
[5] = plasma, po, 1000 mg/kg/day, EDI048 1000 mg/kg/day, day 14

Compound: CNC(=O)c1ccc(-c2cnn3ccc(C(=O)N(C)c4ccc(Cl)c(C(=O)OC)c4)cc23)cc1 [EDI048, methyl 2-chloro-5-(N-methyl-3-(4-(methylcarbamoyl)phenyl)pyrazolo[1,5-a]pyridine-5-carboxamido)benzoate]
- Permeability B–A [1]: 7.92 / 12.9 / 1.62 ×10^−6 cm s^−1
- NOAEL at 14 days ([2]; in vivo, po): 1000 mg/kg/day
- Tmax ([2]; plasma, oral, rat toxicity study): 30 min
- AUC(0-t) [2, 4]: 11.1 ng·h/mL
- AUC(0-t) [2, 5]: 18.6 ng·h/mL
- Cmax ([2]; plasma, po, 1000 mg/kg/day, Cmax, EDI048 1000 mg/kg/day, day 14): 4.13 ng/mL
- Tmax [2, 4]: 30 min
- Tmax [2, 5]: 30 min
- half-life [3]: 235 min
- washout: effect of 4 h exposure on parasite growth (C. parvum): does not affect parasite growth

Compound: CN(C(=O)c1ccn2ncc(-c3ccc(C(N)=O)cc3)c2c1)c1ccc(C#N)cn1 [KDU731, 3–(4-carbamoylphenyl)-N-(5-cyanopyridin-2-yl)-N-methylpyrazolo [1,5-a]pyridine-5-carboxamide, reference compound]
- In vitro TK6 Micronucleus (MN) test (TK6 cells): Negative
